This passage reports Ratio and MIC results from ChEMBL document CHEMBL1132760, “Coumarin inhibitors of gyrase B with N-propargyloxy-carbamate as an effective pyrrole bioisostere” (2000).

≈ marks a conversion by molar mass, not a printed value.

Assay [1] relates to DNA gyrase (Staphylococcus aureus). Briefly: In vitro activity against Staphylococcus aureus DNA gyrase supercoiling, expressed as IC50 novobiocin / IC50 compound.
In assay [2] the test system is Staphylococcus aureus. Briefly: Antibacterial activity against Staphylococcus aureus 011HT3. It is filed as functional. Summed up:
(§1)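 MIC by 2-fold broth microdilution, read after 24 h incubation; strain resistance phenotypes noted.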

Assay [3] concerns Staphylococcus aureus. Briefly: Antibacterial activity against ofloxacin,oxacillin,erythromycin resistant Staphylococcus aureus 011GO64. Format: functional. The essentials:
(§2)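 MIC read after 24 h incubation by two-fold broth microdilution. Strains are tested with their labelled resistance phenotypes (ofloxacin, oxacillin, erythromycin, novobiocin, teicoplanin or vancomycin resistance, as given in each strain designation).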

Another assay concerns Enterococcus faecium. Briefly: Antibacterial activity against vancomycin, teicoplanin, erythromycin resistant Enterococcus faecium. Format: functional. Summed up:
as §2

Assay [4] deals with Staphylococcus epidermidis. Briefly: Antibacterial activity against oxacillin resistant Staphylococcus epidermidis 012GO42. Format: functional. Summed up:
as §2

The subject of assay [5] is Staphylococcus aureus. Briefly: Antibacterial activity tested against novobiocin resistant Staphylococcus aureus 011HT1. Format: functional. Summed up:
as §1

The next assay concerns Streptococcus pyogenes. Briefly: Antibacterial activity tested against Streptococcus pyogenes 02AIUC1. Format: functional. The essentials: as §1
Assay [6] can be described thus: In vitro activity against Staphylococcus aureus DNA gyrase subunit B supercoiling, expressed as IC50 novobiocin / IC50 compound. Format: functional.

As a reminder, the MIC is the lowest concentration found to suppress growth. Take `CC#CCONC(=O)O[C@H]1[C@@H](O)[C@H](Oc2ccc3c(=O)c(C(=O)OCC)c(O)oc3c2C)OC(C)(C)[C@@H]1OC`: the Ratio in assay [1] was determined as 0.5. In addition, the minimal inhibitory concentration (MIC) against Staphylococcus aureus [2] is 10 µg/mL (≈ 18.2 µM); in the assay on Staphylococcus aureus [3], 40 µg/mL (≈ 72.8 µM); with Enterococcus faecium it was over 40 µg/mL; in assay [4], 10 µg/mL (≈ 18.2 µM); in the assay on Staphylococcus aureus [5], over 40 µg/mL; in the assay with Streptococcus pyogenes, over 40 µg/mL.
As for `C#CCONC(=O)O[C@H]1[C@@H](O)[C@H](Oc2ccc3c(O)c(/C(C)=N/OCCN4CCOCC4)c(=O)oc3c2C)OC(C)(C)[C@@H]1OC`, the minimal inhibitory concentration (MIC) worked out at 0.15 µg/mL (≈ 0.237 µM) in the assay on Staphylococcus aureus [2]; 0.6 µg/mL (≈ 0.947 µM) against Staphylococcus aureus [3]; 20 µg/mL (≈ 31.6 µM) in the assay with Enterococcus faecium; 0.15 µg/mL (≈ 0.237 µM) in assay [4]; 5 µg/mL (≈ 7.89 µM) with Staphylococcus aureus [5]; 1.2 µg/mL (≈ 1.89 µM) against Streptococcus pyogenes. In assay [6], the Ratio turned out to be 4.
For the molecule `C#CCONC(=O)O[C@H]1[C@@H](O)[C@H](Oc2ccc3c(=O)c(C(=O)NOCC)c(O)oc3c2C)OC(C)(C)[C@@H]1OC`, the MIC was under 0.04 µg/mL in the assay with Staphylococcus aureus [2]; 0.08 µg/mL (≈ 0.145 µM) against Staphylococcus aureus [3]; 0.6 µg/mL (≈ 1.09 µM) in the assay with Enterococcus faecium; 0.6 µg/mL (≈ 1.09 µM) in assay [4]; 1.2 µg/mL (≈ 2.18 µM) against Staphylococcus aureus [5]; 0.15 µg/mL (≈ 0.272 µM) against Streptococcus pyogenes. In addition, in assay [6], the Ratio was 5.6.
As for `C#CCONC(=O)O[C@H]1[C@@H](O)[C@H](Oc2ccc3c(=O)c(/C(C)=N/OCOCCOC)c(O)oc3c2C)OC(C)(C)[C@@H]1OC`, the minimal inhibitory concentration (MIC) was determined as 0.08 µg/mL (≈ 0.131 µM) in the assay on Staphylococcus aureus [2]; 0.6 µg/mL (≈ 0.986 µM) with Staphylococcus aureus [3]; 5 µg/mL (≈ 8.22 µM) in the assay on Enterococcus faecium; 1.2 µg/mL (≈ 1.97 µM) in assay [4]; 10 µg/mL (≈ 16.4 µM) against Staphylococcus aureus [5]; 0.6 µg/mL (≈ 0.986 µM) against Streptococcus pyogenes. Also, the Ratio in assay [6] was determined as 4.
In the case of `C#CCONC(=O)O[C@H]1[C@@H](O)[C@H](Oc2ccc3c(O)c(C(=O)NCCO)c(=O)oc3c2C)OC(C)(C)[C@@H]1OC`, the minimal inhibitory concentration (MIC) against Staphylococcus aureus [2] was under 0.04 µg/mL; with Staphylococcus aureus [3], 0.08 µg/mL (≈ 0.145 µM); in the assay with Enterococcus faecium, 1.2 µg/mL (≈ 2.18 µM); in assay [4], under 0.04 µg/mL; against Staphylococcus aureus [5] it was 1.2 µg/mL (≈ 2.18 µM); with Streptococcus pyogenes, 0.6 µg/mL (≈ 1.09 µM). In addition, the Ratio in assay [6] was 2.6.
As to `C#CCONC(=O)O[C@H]1[C@@H](O)[C@H](Oc2ccc3c(=O)c(C(=O)NOC)c(O)oc3c2C)OC(C)(C)[C@@H]1OC`, the MIC against Staphylococcus aureus [2] stood at 0.08 µg/mL (≈ 0.149 µM); against Staphylococcus aureus [3], 0.6 µg/mL (≈ 1.12 µM); against Enterococcus faecium, 2.5 µg/mL (≈ 4.66 µM); in assay [4] it was 0.08 µg/mL (≈ 0.149 µM); against Staphylococcus aureus [5] it was 10 µg/mL (≈ 18.6 µM); in the assay on Streptococcus pyogenes it was 0.6 µg/mL (≈ 1.12 µM). Moreover, the Ratio in assay [6] was determined as 11.1.
Regarding `C#CCONC(=O)O[C@H]1[C@@H](O)[C@H](Oc2ccc3c(=O)c(/C(C)=N/OCC)c(O)oc3c2C)OC(C)(C)[C@@H]1OC`, the MIC in the assay with Staphylococcus aureus [2] was found to be 0.08 µg/mL (≈ 0.146 µM); in the assay with Staphylococcus aureus [3], 0.15 µg/mL (≈ 0.273 µM); in the assay with Enterococcus faecium, 1.2 µg/mL (≈ 2.19 µM); in assay [4], 0.15 µg/mL (≈ 0.273 µM); against Staphylococcus aureus [5], 2.5 µg/mL (≈ 4.56 µM); in the assay on Streptococcus pyogenes, 0.6 µg/mL (≈ 1.09 µM). For the same molecule, the Ratio in assay [6] amounted to 8.3.
Consider `C#CCONC(=O)O[C@H]1[C@@H](O)[C@H](Oc2ccc3c(=O)c(/C(C)=N/OC)c(O)oc3c2C)OC(C)(C)[C@@H]1OC`, for which the MIC came out at 0.15 µg/mL (≈ 0.281 µM) against Staphylococcus aureus [2]; 0.15 µg/mL (≈ 0.281 µM) in the assay with Staphylococcus aureus [3]; 2.5 µg/mL (≈ 4.68 µM) against Enterococcus faecium; 0.08 µg/mL (≈ 0.15 µM) in assay [4]; 5 µg/mL (≈ 9.35 µM) against Staphylococcus aureus [5]; 0.6 µg/mL (≈ 1.12 µM) in the assay with Streptococcus pyogenes. Moreover, in assay [6], the Ratio is 12.5.
